Experimental data from different studies.
Compare with care: the assays were run in different laboratories.
Target: Mitogen-activated protein kinase kinase kinase 1 (MAP3K1, Homo sapiens, UniProt Q13233)

The remaining binding of `CN(CCCC(F)(F)F)c1nccc(-c2cnn3ncccc23)n1` is reported as 75% (binding; 1 µM).
For `O=C(Nc1c[nH]nc1C(=O)NC1CCNCC1)c1cc(F)cc(F)c1`, the remaining binding was 84% (binding; competition with immobilised ligand; 1 µM).
`CN(C)c1nccc(-c2cnc3ncccn23)n1` has a remaining binding of 100% (binding; 1 µM).
`CCCOc1ccc([C@@H]2[C@@H](C(=O)O)[C@H](c3ccc4c(c3)OCO4)CN2CC(=O)Nc2c(CC)cccc2CC)cc1` gave a remaining binding of 80% (cell-free assay; competition with immobilised ligand; 1 µM).
The remaining binding of `O=C(c1ccc(Nc2ncc(Cl)c(-c3cc4ccccc4s3)n2)cc1)N1CCC(N2CCCC2)CC1` is reported as 79% (binding; competition with immobilised ligand; 1 µM).
The remaining binding of `CN(c1nccc(-c2cnn3ncccc23)n1)C1CC1` is reported as 81% (binding; 1 µM).
The remaining binding of `Cc1cc(NC(=O)c2cccc(S(F)(F)(F)(F)F)c2)cc(-n2ccn3nc(-c4cccnc4)cc23)c1` is reported as 90% (cell-free assay; competition with immobilised ligand; 1 µM).
With `FC(F)(F)Oc1cccc(-c2cnc3ccc(-c4ccncc4)nn23)c1` the remaining binding was 80% (cell-free assay; competition with immobilised ligand; 5 µM).
The remaining binding of `CCN1CCN(Cc2ccc(C(=O)Nc3ccc(C)c(Oc4ccc5c(c4)CC(=O)N5)c3)cc2C(F)(F)F)CC1` is reported as 100% (binding; competition with immobilised ligand; 1 µM).
`COc1cnc(Nc2cccc(S(N)(=O)=O)c2)nc1N1CCN(c2ccccc2)CC1` has a remaining binding of 100% (binding; competition with immobilised ligand; 1 µM).
With `O=C(N1CCS(=O)(=O)CC1)N1C[C@H](c2ccc(OC(F)(F)F)cc2)C[C@H](c2nc(C3CC3)no2)C1` the remaining binding was 100% (cell-free assay; competition with immobilised ligand; 1 µM).
`c1cnn2ncc(-c3ccnc(N4CCC45COC5)n3)c2c1` gave a remaining binding of 76% (binding; 1 µM).
For `O=C(NCCCN1CCOCC1)c1ccc(Nc2nccc(-c3cc4ccccc4s3)n2)cc1`, the remaining binding was 92% (binding; competition with immobilised ligand; 1 µM).
For `C=CC(=O)N1CCC(C(=O)NCC(=O)N2CCN(c3nc(-c4cnc(N)nc4C(F)F)nc(N4CCOCC4)n3)CC2)CC1`, the remaining binding was 93% (binding; competition with immobilised ligand; 1 µM).
`C[C@H]1CCN(c2nccc(-c3cnn4ncccc34)n2)C1` gave a remaining binding of 83% (binding; 1 µM).
For `CS(=O)(=O)N1CCCC(NC(=O)[C@H](CCC2CCCCC2)NC(=O)c2ccc(CNc3ncnc4c3nnn4-c3ccccc3)cc2)C1` (stereo partly shown), the remaining binding was 81% (cell-free assay; competition with immobilised ligand; 0.1 µM).
`Cc1cnc(Nc2ccc(C(=O)N3CCC(N4CCCC4)CC3)cc2)nc1-c1cc2ccccc2s1` has a remaining binding of 70% (binding; competition with immobilised ligand; 1 µM).
With `CSc1cccnc1N1CCN(Cc2nc3ccccc3[nH]2)CC1` the remaining binding was 70% (cell-free assay; competition with immobilised ligand; 1 µM).
For `Cc1cnn2ncc(-c3ccnc(N(C)C)n3)c2c1`, the remaining binding was 91% (binding; 1 µM).
The remaining binding of `COc1ccc2c(c1)O[C@@H](c1ccc(OC)c(OC)c1)C[C@H]2NC(=O)C1(c2ccc3c(c2)OC(F)(F)O3)CC1` is reported as 77% (cell-free assay; competition with immobilised ligand; 1 µM).
`N[C@H]1CCN(c2nccc(-c3cnn4ncccc34)n2)C1` has a remaining binding of 98% (binding; 1 µM).
The remaining binding of `c1cncc(-c2cccc(Nc3nccc(NC4CCCCC4)n3)c2)c1` is reported as 79% (binding; competition with immobilised ligand; 10 µM).
